≈ marks a conversion by molar mass, not a printed value.

Data set [1] has as its system Brachyspira pilosicoli. Briefly: Antimicrobial activity against Brachyspira pilosicoli 80.10 without producing beta-lactamase OXA-63 by disc diffusion method. It is filed as functional. Summed up: (§1)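 Disk diffusion was done on Mueller-Hinton agar supplemented with 5% sheep blood, following Comité de l'Antibiogramme de la Société Française de Microbiologie standards. Plates were incubated in an anaerobic jar at 37°C for 3 days.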
In general terms: A growth-free zone around the sample is the usual read-out of agar diffusion tests.

The test system of data set [2] is Escherichia coli. Briefly: Antimicrobial activity against Escherichia coli JM83 without producing beta-lactamase OXA-63 after 3 days by Etest. It is filed as functional.
For data set [3], the system named is Brachyspira pilosicoli. Briefly: Antimicrobial activity against beta-lactamase OXA-63 producing Brachyspira pilosicoli isolate BM4442 isolated from feces of patient with diarrhea by disc diffusion method. The format is functional. In outline: as §1
Data set [4] relates to Escherichia coli. As to the kind of experiment: Antimicrobial activity against Escherichia coli JM83 harboring beta-lactamase OXA-63 after 3 days by Etest. It is filed as functional. In outline:
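MICs for E. coli JM83 transformants were read by Etest on Mueller-Hinton agar. Transformants were selected on BHI agar with ampicillin 50 µg/ml and kanamycin 40 µg/ml.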

The target in data set [5] is T1, Class D beta-lactamase (Brachyspira pilosicoli) (UniProt Q50H31).
T1 sequence (whole entry): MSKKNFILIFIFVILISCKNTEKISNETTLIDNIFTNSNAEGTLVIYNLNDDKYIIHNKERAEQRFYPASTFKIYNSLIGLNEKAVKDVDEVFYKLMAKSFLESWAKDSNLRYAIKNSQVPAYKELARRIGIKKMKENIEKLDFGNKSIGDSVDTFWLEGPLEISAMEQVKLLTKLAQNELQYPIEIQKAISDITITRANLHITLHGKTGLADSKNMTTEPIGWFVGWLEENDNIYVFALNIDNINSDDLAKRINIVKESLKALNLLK
Briefly: Activity of Brachyspira pilosicoli beta-lactamase OXA-63 expressed in Escherichia coli BL21 (DE3) assessed as compound hydrolysis by spectrophotometry relative to oxacillin. More on the design: scale not given: the % may be the effect or the level left.

A short description of data set [6]: Ratio of Kcat to Km for beta-lactamase FUS1 assessed as compound hydrolysis by spectrophotometry.
A short description of data set [7]: Activity of beta-lactamase FUS1 assessed as compound hydrolysis by spectrophotometry.
A further data set has as its target T2, Class D beta-lactamase (Brachyspira pilosicoli, UniProt Q50H31).
T2 sequence (Q50H31 whole entry): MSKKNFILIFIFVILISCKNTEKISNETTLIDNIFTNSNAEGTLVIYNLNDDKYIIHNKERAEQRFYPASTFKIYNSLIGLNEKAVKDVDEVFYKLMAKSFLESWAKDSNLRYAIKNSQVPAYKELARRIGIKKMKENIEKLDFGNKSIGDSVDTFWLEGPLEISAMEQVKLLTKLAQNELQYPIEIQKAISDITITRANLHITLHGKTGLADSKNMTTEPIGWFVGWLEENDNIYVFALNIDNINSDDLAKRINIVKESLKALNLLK
As to the kind of experiment: Inhibition of Brachyspira pilosicoli beta-lactamase OXA-63 expressed in Escherichia coli BL21 (DE3) assessed as reduction in nitrocefin hydrolysis by spectrophotometry relative to oxacillin. Summed up:
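C-terminal His6-tagged OXA-63 was expressed in E. coli BL21(DE3)pLys with 0.5 mM IPTG for 4 h at 28°C and purified by nickel affinity. Enzyme (50 to 150 nM) was preincubated with inhibitor for 30 min at 25°C in 100 mM sodium phosphate, pH 7.0. 100 µM nitrocefin was then added, and initial hydrolysis rates were read spectrophotometrically. IC50 was the concentration halving the rate.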

A short description of data set [8]: Activity of beta-lactamase FUS1 assessed as compound hydrolysis by spectrophotometry relative to benzyl-penicillin. Set-up: scale not given: the % may be the effect or the level left.
Substrate in data set [9]: CC1(C)S[C@@H]2[C@H](NC(=O)[C@H](N)c3ccccc3)C(=O)N2[C@H]1C(=O)O
Briefly: (§2) Activity of Brachyspira pilosicoli beta-lactamase OXA-63 expressed in Escherichia coli BL21 (DE3) assessed as compound hydrolysis by spectrophotometry.

Substrate in data set [10]: Cc1onc(-c2ccccc2)c1C(=O)N[C@@H]1C(=O)N2[C@@H]1SC(C)(C)[C@@H]2C(=O)O
The description is as §2.

Substrate in data set [11]: CC1(C)S[C@@H]2[C@H](NC(=O)C(C(=O)O)c3ccccc3)C(=O)N2[C@H]1C(=O)O
The description is as §2.

Substrate in data set [12]: CC(=O)OCC1=C(C(=O)O)N2C(=O)[C@@H](NC(=O)Cc3cccs3)[C@H]2SC1
The description is as §2.

Substrate in data set [13]: CCN1CCN(C(=O)N[C@@H](C(=O)N[C@@H]2C(=O)N3[C@@H]2SC(C)(C)[C@@H]3C(=O)O)c2ccccc2)C(=O)C1=O
The data set is described as §2.

Substrate in data set [14]: CO/N=C(\C(=O)N[C@@H]1C(=O)N2C(C(=O)O)=C(COC(N)=O)CS[C@H]12)c1ccco1
Described as §2.

Substrate in data set [15]: CC1(C)S[C@@H]2[C@H](NC(=O)Cc3ccccc3)C(=O)N2[C@H]1C(=O)O
The data set is described as §2.

Substrate in data set [16]: CC1(C)S[C@@H]2[C@H](NC(=O)[C@H](N)c3ccccc3)C(=O)N2[C@H]1C(=O)O
Briefly: (§3) Ratio of Kcat to Km for Brachyspira pilosicoli beta-lactamase OXA-63 expressed in Escherichia coli BL21 (DE3) assessed as compound hydrolysis by spectrophotometry.

Substrate in data set [17]: Cc1onc(-c2ccccc2)c1C(=O)N[C@@H]1C(=O)N2[C@@H]1SC(C)(C)[C@@H]2C(=O)O
The description is as §3.

Substrate in data set [18]: CC1(C)S[C@@H]2[C@H](NC(=O)C(C(=O)O)c3ccccc3)C(=O)N2[C@H]1C(=O)O
The data set is described as §3.

Substrate in data set [19]: CCN1CCN(C(=O)N[C@@H](C(=O)N[C@@H]2C(=O)N3[C@@H]2SC(C)(C)[C@@H]3C(=O)O)c2ccccc2)C(=O)C1=O
Described as §3.

Substrate in data set [20]: CC1(C)S[C@@H]2[C@H](NC(=O)Cc3ccccc3)C(=O)N2[C@H]1C(=O)O
The data set is described as §3.

Broadly, the MIC is the lowest concentration found to suppress growth. Regarding `CC1(C)S[C@@H]2[C@H](NC(=O)[C@H](N)c3ccc(O)cc3)C(=O)N2[C@H]1C(=O)O` [AMOXICILLIN], the MIC in the data set with Brachyspira pilosicoli [1] was determined as 0.047 µg/mL (≈ 0.129 µM); in the data set with Escherichia coli [2] it was 6 µg/mL (≈ 16.4 µM); against Brachyspira pilosicoli [3], 1.5 µg/mL (≈ 4.1 µM); against Escherichia coli [4], 256 µg/mL (≈ 701 µM).

`C[C@@H](O)[C@H]1C(=O)N2C(C(=O)O)=C(SCCNC=N)C[C@H]12` [IMIPENEM ANHYDROUS]: the MIC is < 4 µg/mL against Brachyspira pilosicoli [1], < 4 µg/mL against Escherichia coli [2], < 4 µg/mL in the data set with Brachyspira pilosicoli [3] and 4 µg/mL (≈ 13.4 µM) in the data set on Escherichia coli [4].

Usually Km stands for the concentration of substrate that gives half-maximal velocity. One may read the kcat as the number of substrate molecules converted per active site and unit of time at saturation. On to `CC1(C)S[C@@H]2[C@H](NC(=O)Cc3ccccc3)C(=O)N2[C@H]1C(=O)O` [PENICILLIN G], for which the MIC is 0.023 µg/mL (≈ 0.0688 µM) against Brachyspira pilosicoli [1], 24 µg/mL (≈ 71.8 µM) in the data set with Escherichia coli [2], 2 µg/mL (≈ 5.98 µM) against Brachyspira pilosicoli [3] and 256 µg/mL (≈ 766 µM) with Escherichia coli [4]. In [5], the Activity turned out to be 25.5%. For the same molecule, the kcat/Km in [6] is 8.3 ×10⁷ /M/s. In addition, the Km in [7] stood at 10 µM. In addition, the turnover number (kcat) in data set [7] amounted to 830 s⁻¹.

As a reminder, the IC50 is the concentration needed to halve the response being measured. With `C[C@]1(Cn2ccnn2)[C@H](C(=O)O)N2C(=O)C[C@H]2S1(=O)=O` [TAZOBACTAM], the 50% inhibitory concentration (IC50) on Class D beta-lactamase was determined as 0.16 µM.

For `C[C@H]1[C@H](NC(=O)/C(=N\OC(C)(C)C(=O)O)c2csc(N)n2)C(=O)N1S(=O)(=O)O` [AZTREONAM], the MIC stood at 1 µg/mL (≈ 2.3 µM) in the data set with Brachyspira pilosicoli [1], 0.19 µg/mL (≈ 0.436 µM) with Escherichia coli [2], 1 µg/mL (≈ 2.3 µM) in the data set with Brachyspira pilosicoli [3] and 0.19 µg/mL (≈ 0.436 µM) with Escherichia coli [4].

In the case of `CC(=O)OCC1=C(C(=O)O)N2C(=O)[C@@H](NC(=O)Cc3cccs3)[C@H]2SC1`, the Activity in data set [8] was 0.1%. Further, the kcat/Km in data set [6] is 8.7 ×10⁵ /M/s. In data set [7], the Km is 47 µM and the kcat is 4.1 s⁻¹.

As for `CCN1CCN(C(=O)N[C@@H](C(=O)N[C@@H]2C(=O)N3[C@@H]2SC(C)(C)[C@@H]3C(=O)O)c2ccccc2)C(=O)C1=O` [PIPERACILLIN], the minimum inhibitory concentration (MIC) turned out to be 0.016 µg/mL (≈ 0.0309 µM) in the data set with Brachyspira pilosicoli [1], 1.5 µg/mL (≈ 2.9 µM) against Escherichia coli [2], 48 µg/mL (≈ 92.7 µM) against Brachyspira pilosicoli [3] and 96 µg/mL (≈ 185 µM) against Escherichia coli [4]. Further, in data set [5], the Activity was 6.5%.

`O=C(O)[C@H]1/C(=C/CO)O[C@@H]2CC(=O)N21` [CLAVULANIC ACID]: the IC50 at Class D beta-lactamase was 2 µM.

`CC1(C)[C@H](C(=O)O)N2C(=O)C[C@H]2S1(=O)=O` [SULBACTAM]: the IC50 at Class D beta-lactamase was determined as 12 µM.

In the case of `CO/N=C(\C(=O)N[C@@H]1C(=O)N2C(C(=O)O)=C(COC(C)=O)CS[C@H]12)c1csc(N)n1` [CEFOTAXIME], the MIC with Brachyspira pilosicoli [1] is < 0.016 µg/mL; in the data set with Escherichia coli [2], 0.064 µg/mL (≈ 0.141 µM); against Brachyspira pilosicoli [3], 0.032 µg/mL (≈ 0.0703 µM); against Escherichia coli [4] it was 0.064 µg/mL (≈ 0.141 µM).

`CC(C)(O/N=C(\C(=O)N[C@@H]1C(=O)N2C(C(=O)[O-])=C(C[n+]3ccccc3)CS[C@H]12)c1csc(N)n1)C(=O)O` [CEFTAZIDIME]: the MIC worked out at 4 µg/mL (≈ 7.32 µM) against Brachyspira pilosicoli [1], 0.5 µg/mL (≈ 0.915 µM) in the data set with Escherichia coli [2], 4 µg/mL (≈ 7.32 µM) against Brachyspira pilosicoli [3] and 0.5 µg/mL (≈ 0.915 µM) against Escherichia coli [4].

`CO/N=C(\C(=O)N[C@@H]1C(=O)N2C(C(=O)O)=C(COC(N)=O)CS[C@H]12)c1ccco1`: the Activity in data set [8] was 0.005%. Also, the kcat/Km in [6] turned out to be 4.5 ×10⁵ /M/s. Besides, in data set [7], the Km is > 400 µM and the turnover number (kcat) is > 1.8 s⁻¹.

Take `CC1(C)S[C@@H]2[C@H](NC(=O)[C@H](N)c3ccccc3)C(=O)N2[C@H]1C(=O)O`: the Activity in data set [8] is 0.7%; in data set [5], 15%. Further, the kcat/Km in data set [6] turned out to be 5.7 ×10⁵ /M/s. In addition, the Km in [7] amounted to 76 µM. The kcat in data set [7] came out at 45 s⁻¹.

With `C[C@@H](O)[C@H]1C(=O)N2C(C(=O)O)=C(S[C@@H]3CN[C@H](C(=O)N(C)C)C3)[C@H](C)[C@H]12` [MEROPENEM], the MIC worked out at 0.032 µg/mL (≈ 0.0834 µM) against Brachyspira pilosicoli [1], 0.032 µg/mL (≈ 0.0834 µM) in the data set with Escherichia coli [2], 0.032 µg/mL (≈ 0.0834 µM) against Brachyspira pilosicoli [3] and 0.016 µg/mL (≈ 0.0417 µM) in the data set with Escherichia coli [4].

The molecule `Cc1onc(-c2ccccc2)c1C(=O)N[C@@H]1C(=O)N2[C@@H]1SC(C)(C)[C@@H]2C(=O)O` [OXACILLIN] came in with a minimal inhibitory concentration (MIC) in the data set on Brachyspira pilosicoli [1] of 0.125 µg/mL (≈ 0.311 µM). Also, the Activity in data set [8] is 25%. Further, the kcat/Km in [6] is 2.1 ×10⁷ /M/s. Besides, the MIC with Brachyspira pilosicoli [3] is > 256 µg/mL. In addition, in data set [7], the Km worked out at 36 µM and the kcat came out at 780 s⁻¹.

B1: Class D beta-lactamase (Brachyspira pilosicoli), Q50H31 (protein)
chain: MSKKNFILIFIFVILISCKNTEKISNETTLIDNIFTNSNAEGTLVIYNLNDDKYIIHNKERAEQRFYPASTFKIYNSLIGLNEKAVKDVDEVFYKLMAKSFLESWAKDSNLRYAIKNSQVPAYKELARRIGIKKMKENIEKLDFGNKSIGDSVDTFWLEGPLEISAMEQVKLLTKLAQNELQYPIEIQKAISDITITRANLHITLHGKTGLADSKNMTTEPIGWFVGWLEENDNIYVFALNIDNINSDDLAKRINIVKESLKALNLLK
In the case of B1, the Km in [9] was determined as 43 µM; in data set [10], 115 µM; in data set [11], 17 µM; in data set [13] it was 33 µM; in [15], 19 µM. Moreover, the kcat in data set [9] is 6.6 s⁻¹; in data set [10], 113 s⁻¹; in [11], 1.1 s⁻¹; in data set [12] it was “Not Active”; in [13] it was 2.1 s⁻¹; in [14] it was “Not Active”. For the same molecule, in [15], the kcat worked out at 4.9 s⁻¹. In addition, the kcat/Km worked out at 1.5 ×10⁵ /M/s in [16]; 9.8 ×10⁵ /M/s in data set [17]; 6.5 ×10⁴ /M/s in data set [18]; 6.4 ×10⁴ /M/s in data set [19]; 2.5 ×10⁵ /M/s in data set [20].

For the origin of these results see ChEMBL document CHEMBL1255294, “Genetic and biochemical characterization of OXA-63, a new class D beta-lactamase from Brachyspira pilosicoli BM4442” (Antimicrob Agents Chemother, 2008).
